# procasp3 activ = activates human procaspase-3; P42574; recombinant procaspase-3 D3A, Ac-DEVD-pNA absorbance 405 nm; activation, % at 8.5 µM; 330,000 tested, 0.11% active;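 active = activation above the mean of all tested compounds plus 3 SD, cut at about 21% in these data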;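 also: 0% = DMSO alone and 100% = DMSO wells spiked with extra 5 µM PC-3 D3A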
# Target sequence (P42574 whole entry D9A/D28A/D175A): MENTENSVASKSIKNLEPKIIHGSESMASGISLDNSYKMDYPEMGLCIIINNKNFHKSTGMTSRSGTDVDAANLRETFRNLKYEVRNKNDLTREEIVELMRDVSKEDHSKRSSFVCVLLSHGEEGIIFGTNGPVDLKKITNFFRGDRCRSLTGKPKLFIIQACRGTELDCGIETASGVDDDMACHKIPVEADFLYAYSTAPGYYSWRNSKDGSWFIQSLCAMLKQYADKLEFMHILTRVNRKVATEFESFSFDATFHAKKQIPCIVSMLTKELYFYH
#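 Technique: 405 nm absorbance of p-nitroaniline, reads at 0 and 120 min; Test system: Procaspase-3 D3A mutant; Incubation: 1 h enzyme-compound preincubation, then 2 h substrate reaction, 25 °C; Repeats: singlicate, each compound tested once; Benchmarks: low control DMSO wells, high control DMSO plus 5 µM PC-3 D3A.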
# CHT inh = inhibits the human high affinity choline transporter; CHT-expressing cells, membrane potential dye, choline response; hits give low values; B-score at 10 µM; 310,000 tested, 0.86% active; AID 488975;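 active = B-score over 3 SD under the library average, and starting fluorescence ratio not unusually high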;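 also: choline stimulus applied at its EC90 after an EC20 pre-addition; B-score computed on integrated fluorescence ratio after choline addition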
# proCasp7 act = counter-screen for procaspase-3 activators: activators of human procaspase-7 | recombinant procaspase-7, Ac-DEVD-pNA absorbance 405 nm; D23A/D198A/D206A triple mutant, cannot self-cleave; scale: DMSO 0, 5 µM enzyme 100 | activation, % at 8.5 µM | 330,000 tested, 0.093% active;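 active = percent activation above the screen-wide mean plus 3 SD, cut at about 25% in these data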
# Target sequence (P55210 whole entry D23A/D198A/D206A): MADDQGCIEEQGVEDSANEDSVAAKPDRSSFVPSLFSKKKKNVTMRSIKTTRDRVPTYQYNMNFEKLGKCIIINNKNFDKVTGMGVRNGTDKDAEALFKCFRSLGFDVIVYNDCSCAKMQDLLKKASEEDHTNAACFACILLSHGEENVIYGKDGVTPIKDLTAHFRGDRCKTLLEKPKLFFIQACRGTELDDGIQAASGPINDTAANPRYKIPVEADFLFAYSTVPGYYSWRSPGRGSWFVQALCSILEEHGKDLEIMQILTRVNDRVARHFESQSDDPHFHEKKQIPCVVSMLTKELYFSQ
#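 buffer or medium = Zinc-free HEPES/NaCl buffer, pH 7.4 | material = Procaspase-7 triple mutant (PC-7 D3A) | input = 2 µM procaspase-7 mutant as dispensed | signal = Epi-absorbance of released pNA at 405 nm, two timepoints | timing = 1 h preincubation, 2 h reaction | replicates = singlicate compound testing | evaluation = % activation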
# CHT allo act = human CHT allosteric activation; CHT-expressing cells, membrane potential dye, choline EC20; hits give high values; LV-AA mutant CHT in HEK293 cells; B-score at 10 µM; 310,000 tested, 0.49% active;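 active = initial fluorescence not abnormally high and integrated response B-score, plate-corrected, over 3 SD above library mean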
# CHT activ conf = human CHT activation, confirmatory screen. shares compounds with CHT allo act. CHT-expressing cells, membrane potential dye fluorescence (FDSS); % of choline EC20–EC90 response window; HEK293 expressing CHT LV-AA mutant; choline added at its EC20. activation, % at 10 µM. 2,500 tested, 91% active. AID 504833;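 active = primary screen active, with duplicate mean activation above negative control mean plus 3 SD, cut at about 11% in these data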
# HEK293 MP dye = activity in parental HEK293 cells lacking CHT; membrane potential dye fluorescence (FDSS); measured after EC20 choline addition; 2,500 tested, 62% active; ratio readout change at 10 µM, hits read low; AID 623908; shares compounds with CHT allo act;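 active = duplicate-averaged ratio beyond 3 SD from buffer wells, up or down, though filed actives are nearly all decreases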
# * = called active by the depositor; i = inactive; / = no result shown. Shown are actives, neighbours in structure and some others; about 1.3% of the full set was active somewhere.
SMILES,procasp3 activ,CHT inh,proCasp7 act,CHT allo act,CHT activ conf,HEK293 MP dye
COc1ccc(Nc2nccc3c2ncn3C)cc1,-5,i,2,i,61*,-56*
Cc1cccn2c(=O)c(C=C(C#N)C#N)c(N3CCN(C)CC3)nc12,0,i,-3,8.5*,56*,-65*
CC1CCN(Cc2cc(=O)oc3cc4c(cc23)CCCC4)CC1,-2,i,3,i,/,/
COc1ccc(-n2c(C)c(C)c3c(NCCN(C)C)ncnc32)cc1,-8,i,3,7*,45*,-33*
CC(OC(=O)Cn1[nH]c(=O)c2ccccc2c1=O)C(=O)Nc1ccc(F)cc1Cl (stereo not given),-11,i,2,i,/,/
COc1cccc(OC)c1C(=O)Nc1ccc(C(=O)NCc2ccccc2)cc1,4,i,-3,i,/,/
CCCN(CC(=O)Nc1ccccc1C)C(=O)c1ccc(C)c(S(=O)(=O)N2CCCCC2)c1,12,i,8,i,14*,i
CCn1c(=O)c2c(nc3n2CCCN3CCc2ccc(OC)c(OC)c2)n(C)c1=O,/,i,/,i,/,/
Cc1cc(/C=N/NC(=O)c2cccc(F)c2)c(C)n1-c1ccccc1,0,i,-1,i,/,/
O=C(CNC1=NCCC1)c1ccc2c(c1)OCCO2,3,i,8,i,36*,-28*
Cc1nc(SC(C)C(=O)c2c(N)n(C)c(=O)n(C)c2=O)c2c(C)c(C)sc2n1 (stereo not given),2,i,-1,i,/,/
COc1ccc(CN2CCNC(=O)C2CC(=O)NCCCC2CCCC2)c(C)c1C (stereo not given),0,i,4,i,/,/
C=CCn1c(SCCN2CCCC2)nc2c([nH]c3ccccc32)c1=O,9,i,8,6.5*,40*,-41*
CCCC(=O)N/C(N)=N/c1nc(C)c2ccccc2n1,1,i,3,i,36*,-46*
O=C(Cn1c(=O)oc2ccccc21)Nc1ccc(Cl)cc1Cl,-5,i,8,i,/,/
Cc1c(Cl)cccc1NC(=O)COC(=O)c1c2c(nc3ccccc13)CCN(Cc1ccccc1)C2,0,i,5,i,21*,i
COc1ccccc1NC(=O)c1ccc(NC(=O)c2ccc(=O)[nH]c2)cc1,-7,/,-4,/,/,/
CCN1CCC2(CC1)C(C#N)=C(N)Oc1c2sc2nc(C)cc(C)c12,-14,i,-11,6.7*,39*,i
CC(C)Oc1ccc(CCC(=O)NNC(=O)CCC(=O)O)cc1,1,i,-9,i,/,/
CC(=O)c1ccc(N2CCN(C(=O)c3ccc(Cl)c(NC4=NC5CS(=O)(=O)CC5S4)c3)CC2)cc1 (stereo not given),0,i,5,i,/,/
CSCCC(NC(=O)c1ccccc1)C(=O)NNC(=O)c1ccccc1 (stereo not given),8,/,0,/,/,/
CCN1/C(=C/c2cc[n+](C)cc2)C=Cc2cc(C)ccc21,-6,i,7,i,21*,-61*
CCN(CC)c1ccc(/C=N/NC(=O)c2ccco2)cc1,-2,i,7,i,31*,i
O=C(COC(=O)c1cc[n+]([O-])cc1)Nc1ccc([N+](=O)[O-])cc1Cl,-5,i,3,12*,62*,-79*
Cc1cc2nc(C)n(CCCN)c2cc1C,-1,i,9,8.4*,69*,-73*
SMILES,procasp3 activ,CHT inh,proCasp7 act,CHT allo act,CHT activ conf,HEK293 MP dye
O=C1CC2(CCN(C(=O)c3cccc(Br)c3)CC2)Oc2ccccc21,2,i,8,8.9*,5,i
Cc1cc(=O)[nH]c(SCC(=O)Nc2ccnc3ccccc23)n1,3,i,-3,i,31*,-51*
Cc1ccc(-c2nc(=S)c3c(n2CC2CCCO2)CC(C)(C)OC3)cc1 (stereo not given),-1,i,8,i,/,/
O=Cc1ccc(C(=O)OCC(=O)NC(=O)Nc2ccccc2F)cc1,5,/,8,/,/,/
COc1cc(Nc2c3c(nc4ccccc24)CCCC3)cc(OC)c1OC,2,i,10,i,45*,-49*
CCOC(=O)CSc1ccc2nnc(-c3ccncc3)n2n1,-2,i,-3,i,12*,-33*
Cc1ccc2c(c1)C(c1ccc(O)cc1)(c1ccc(O)cc1)C(=O)N2C,-9,i,3,6.4*,1,i
O=[N+]([O-])c1ccccc1S(=O)(=O)Nc1cccc(S(=O)(=O)N2CCCC2)c1,-4,/,-8,/,/,/
Cc1nc2ccccc2c(=O)n1CCN1CCOCC1,1,i,9,i,/,/
COc1cc(/C=C2\SC(=S)N(NC(=O)c3ccccc3O)C2=O)ccc1O,-5,i,-18,i,/,/
Cc1ccc(C)c(S(=O)(=O)C(C#N)c2nc3ccccc3nc2N2CCCC2)c1 (stereo not given),-4,i,-15,i,/,/
Cc1cc(=O)[nH]c(SCC(=O)Nc2nc3ccccc3s2)n1,-3,i,-6,i,/,/
O=C(NC1CCCCCCC1)c1cc(-c2ccccn2)nc2ccccc12,4,i,14,6.8*,10*,i
Cc1ccccc1C(=O)NC1CCN(Cc2ccccc2)CC1,-2,i,-2,i,/,/
CCOc1cc(C(=O)N(C)CC(=O)Nc2cccc3ccccc23)ccc1OC,1,/,3,/,/,/
CN1C(=O)[C@H](Cc2ccc([N+](=O)[O-])cc2)NC1=S,-8,i,-14,i,/,/
CN1CCN(CCCn2cnc3c(=O)oc4ccccc4c32)CC1,1,i,10,9.4*,66*,-67*
CCCCC1(c2ccc(F)cc2)NC(=O)N(CC(=O)Nc2ccc(N3CCOCC3)cc2)C1=O (stereo not given),0,/,-3,/,/,/
CCOC(=O)c1c[nH]c2c(Cl)c(Cl)ccc2c1=O,-6,i,1,i,39*,-37*
COc1ccc(CCN(C)C(=O)c2c(C)noc2C)cc1OC,5,/,-8,/,/,/
CCn1c2c(c(=N)c3c1CCC3)CCCC2,-4,i,10,9.3*,68*,-65*
CN(Cc1ccc(F)cc1)C(=O)C(c1ccccc1)c1ccccc1,6,i,-4,i,37*,i
COCCCNC(=O)/C(C#N)=C/c1c(N2CCN(c3ccccc3)CC2)nc2ccccn2c1=O,-4,i,-6,i,/,/
Cc1[nH]n(-c2ccc([N+](=O)[O-])cc2)c(=O)c1C=NCCc1ccc(S(N)(=O)=O)cc1,-8,i,-2,i,/,/
